Measurements collected from several papers.
Compare with care: the assays were run in different laboratories. Values after ≈ are worked out from the molar mass of the structure shown.

`N#CC(=C1C=CC(=NOC(=O)OCc2ccccc2)C=C1)c1ccccc1` gave an MIC of 128 µg/mL (≈ 359 µM) (Pichia kudriavzevii; microbial growth, broth dilution; ATCC14243; 48 h).
With `O=C(Nc1cccc(Cl)c1)c1ccc(COC(Cn2ccnc2)c2ccc(Cl)cc2Cl)cc1` (stereo not drawn) the MIC80 was 0.25 µg/mL (≈ 0.499 µM) (Pichia kudriavzevii; microbial growth, broth dilution).
For `OC(Cn1cncn1)(Cn1cncn1)c1ccc(F)cc1F`, the MIC was 0.7 µg/mL (≈ 2.29 µM) (Pichia kudriavzevii; microbial growth, broth dilution; ATCC6258; 48 h).
`CCON=C1C=CC(=C(C#N)c2ccccc2)C=C1` gave an MIC of 256 µg/mL (≈ 1020 µM) (Pichia kudriavzevii; microbial growth, broth dilution; ATCC14243; 48 h).
The IC50 of `CC1=C(Cc2cn(CCO)nn2)C(=O)c2ccccc2C1=O` is reported as 1440 nM (Schistosoma mansoni; parasite growth; 72 h, larva).
For `C[C@@H]1[C@H](O)[C@@H](C)/C=C/C=C/C=C/C=C/C=C/C=C/C=C/[C@H](O[C@@H]2O[C@H](C)[C@@H](O)[C@H](N)[C@@H]2O)C[C@@H]2O[C@](O)(C[C@@H](O)C[C@@H](O)[C@H](O)CC[C@@H](O)C[C@@H](O)CC(=O)O[C@H]1C)C[C@H](O)[C@H]2C(=O)O`, the MIC was 2 µg/mL (≈ 2.16 µM) (Pichia kudriavzevii; microbial growth, broth dilution; ATCC14243; 48 h).
For `CC1=C(Cn2ccnc2[N+](=O)[O-])C(=O)c2ccccc2C1=O`, the IC50 was 1030 nM (Schistosoma mansoni; parasite growth; 72 h, larva).
The MFC of `C=CC(=O)ON=C1C=CC(=C(C#N)c2ccccc2)C=C1` is reported as 16 µg/mL (≈ 57.9 µM) (Pichia kudriavzevii; microbial killing, broth dilution; ATCC14243; 48 h).
`CC1=C(Cn2cc(CO)nn2)C(=O)c2ccccc2C1=O` has an IC50 of 1050 nM (Schistosoma mansoni; parasite growth; 72 h, larva).
For `COc1cc(NC(=O)Cn2ccc3ccc(-c4nnc(C)o4)cc32)cc(OC)c1OC`, the EC50 was 200 to 660 nM (Plasmodium knowlesi; parasite growth, SYBR Green; 30 h, blood stage).
`CC1=C(Cn2cc(COC3COC3)nn2)C(=O)c2ccccc2C1=O` gave an IC50 of 1080 nM (Schistosoma mansoni; parasite growth; 72 h, larva).
The MFC of `CC(=O)ON=C1C=CC(=C(C#N)c2ccccc2)C=C1` is reported as 16 µg/mL (≈ 60.5 µM) (Pichia kudriavzevii; microbial killing, broth dilution; ATCC14243; 48 h).
The MIC80 of `COc1ccc(NC(=O)c2ccc(COC(Cn3ccnc3)c3ccc(Cl)cc3Cl)cc2)cc1` (stereo not drawn) is reported as 0.125 µg/mL (≈ 0.252 µM) (Pichia kudriavzevii; microbial growth, broth dilution).
For `O=C1/C(=C/c2ccc3ccccc3c2O)NC(=S)N1c1ccccc1`, the MIC was 20 µg/mL (≈ 57.7 µM) (Fusarium solani; microbial growth, broth dilution).
`O=C(Nc1ccc(Cl)cc1)c1ccc(COC(Cn2ccnc2)c2ccc(Cl)cc2Cl)cc1` (stereo not drawn) has an MIC80 of 0.125 µg/mL (≈ 0.25 µM) (Pichia kudriavzevii; microbial growth, broth dilution).
`C#CCOC(=O)ON=C1C=CC(=C(C#N)c2ccccc2)C=C1` has an MFC of 32 µg/mL (≈ 105 µM) (Pichia kudriavzevii; microbial killing, broth dilution; ATCC14243; 48 h).
`O=C(Nc1ccc(F)cc1)c1ccc(COC(Cn2ccnc2)c2ccc(Cl)cc2Cl)cc1` (stereo not drawn) has an MIC80 of 0.06 µg/mL (≈ 0.124 µM) (Pichia kudriavzevii; microbial growth, broth dilution).
The IC50 of `CC1=C(Cn2cnc([N+](=O)[O-])n2)C(=O)c2ccccc2C1=O` is reported as 860 nM (Schistosoma mansoni; parasite growth; 72 h, larva).
For `O=C(Nc1cccc2ccccc12)c1ccc(COC(Cn2ccnc2)c2ccc(Cl)cc2Cl)cc1` (stereo not drawn), the MIC80 was 16 µg/mL (≈ 31 µM) (Pichia kudriavzevii; microbial growth, broth dilution).
`C#CCON=C1C=CC(=C(C#N)c2ccccc2)C=C1` gave an MIC of 32 µg/mL (≈ 123 µM) (Pichia kudriavzevii; microbial growth, broth dilution; ATCC14243; 48 h).
The MIC80 of `OC(Cn1cncn1)(Cn1cncn1)c1ccc(F)cc1F` is reported as 16 µg/mL (≈ 52.2 µM) (Pichia kudriavzevii; microbial growth, broth dilution).
`CC1=C(Cn2cc(C(C)(C)O)nn2)C(=O)c2ccccc2C1=O` has an IC50 of 1050 nM (Schistosoma mansoni; parasite growth; 72 h, larva).
`O=C(Nc1cccc(F)c1)c1ccc(COC(Cn2ccnc2)c2ccc(Cl)cc2Cl)cc1` (stereo not drawn) gave an MIC80 of 0.25 µg/mL (≈ 0.516 µM) (Pichia kudriavzevii; microbial growth, broth dilution).
`CC1=C(Cc2cn(CCN3CCN(C(=O)OC(C)(C)C)CC3)nn2)C(=O)c2ccccc2C1=O` has an IC50 of 1890 nM (Schistosoma mansoni; parasite growth; 72 h, larva).
